Reference: PMC10556424 (RSC Advances, 2023)
Where two headings read alike, the source gives them in different places.

Legend:
[1] = test system: HBV DNA in HBV-expressed HepG2.2.15 cells; experiment: In vitro anti-HBV activity in HepG2.2.15 cell line; assay type: cell-based; conditions: Hepatitis B virus; for activity at 1 µM: HepG2.2.15, 144 h, read-out: % HBV DNA remaining
Procedure, shortened: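 HepG2.2.15 cells were seeded at 5 × 10^5 per well in high-glucose DMEM with 10% heat-inactivated FBS, 300 mg L−1 G418, 1% non-essential amino acids and antibiotic–antimycotic, then held overnight at 37 °C, 5% CO2. Compound or 0.5% DMSO was given for 3 days, then renewed for 3 more days. Intracellular HBV DNA was measured by qPCR as % remaining versus vehicle; EC50 came from a 4-parameter nonlinear fit.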

[2] = In vitro microsomal stability; assay type: in vitro ADME; conditions: human liver microsomes, 1 μM
Procedure, shortened: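 Compound (1 μM) with pooled human liver microsomes (0.4 mg mL−1) in 100 mM potassium phosphate, pH 7.4, with 3.3 mM MgCl2 and 1.3 mM β-NADPH. Organic solvent was ≤1%, at 37 °C. Time-point samples were quenched with ice-cold acetonitrile containing internal standard, centrifuged, and the supernatants analysed by LC-MS/MS. Results are intrinsic clearance.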

[3] = test system: all tested CYPs: CYP1A2, CYP2A6, CYP2B6, CYP2C8, CYP2C9, CYP2C19, CYP2D6, CYP2E1, CYP3A4/5; experiment: CYP450 inhibition in human liver microsomes, all tested CYPs; assay type: in vitro ADME; conditions: pooled human liver microsomes, pH 7.4
Procedure, shortened: (§1)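 Test compound at 10 μM with pooled human liver microsomes (0.2 mg mL−1) and a cocktail of 10 CYP probe substrates. Buffer was 100 mM potassium phosphate, pH 7.4, with 3.3 mM MgCl2, at 37 °C. β-NADPH (1.3 mM) started the reaction. After 10 min, ice-cold 3% formic acid in 5% acetonitrile stopped it. Centrifuged samples went to LC-MS/MS; each metabolite's formation is given as % inhibition versus control.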

[4] = Site of oxidative metabolism; assay type: in vitro ADME; conditions: ESI file S2
CYP2C19 = CYP2C19 (Homo sapiens, UniProt P33261); experiment: CYP450 inhibition in human liver microsomes; assay type: in vitro ADME; conditions: pooled human liver microsomes, pH 7.4, probe (S)-mephenytoin (50 μM)
Procedure, shortened: as §1

CYP2B6 = target: T1, CYP2B6 (Homo sapiens, UniProt P20813); experiment: CYP450 inhibition in human liver microsomes; assay type: in vitro ADME; conditions: pooled human liver microsomes, pH 7.4, probe bupropion (12 μM)
T1 sequence (P20813 1-491): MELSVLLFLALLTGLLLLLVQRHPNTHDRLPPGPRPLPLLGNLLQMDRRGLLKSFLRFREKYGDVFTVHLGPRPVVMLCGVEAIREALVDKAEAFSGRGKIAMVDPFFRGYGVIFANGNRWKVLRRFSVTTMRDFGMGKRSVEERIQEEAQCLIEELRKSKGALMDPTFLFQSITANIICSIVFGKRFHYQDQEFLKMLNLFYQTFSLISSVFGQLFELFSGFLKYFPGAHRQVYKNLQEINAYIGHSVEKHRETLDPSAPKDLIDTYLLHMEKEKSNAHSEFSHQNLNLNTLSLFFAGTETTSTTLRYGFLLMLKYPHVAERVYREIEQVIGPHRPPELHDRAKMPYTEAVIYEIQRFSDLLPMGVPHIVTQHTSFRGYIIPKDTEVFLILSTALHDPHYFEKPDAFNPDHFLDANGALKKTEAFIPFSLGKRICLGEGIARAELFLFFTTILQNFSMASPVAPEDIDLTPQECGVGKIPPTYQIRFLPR
Procedure, shortened: as §1

CYP2D6 = CYP2D6 (Homo sapiens, UniProt P10635); experiment: CYP450 inhibition in human liver microsomes; assay type: in vitro ADME; conditions: pooled human liver microsomes, pH 7.4, probe dextromethorphan (2.5 μM)
Procedure, shortened: as §1

CYP2C9 = CYP2C9 (Homo sapiens, UniProt P11712); experiment: CYP450 inhibition in human liver microsomes; assay type: in vitro ADME; conditions: pooled human liver microsomes, pH 7.4, probe tolbutamide (100 μM)
Procedure, shortened: as §1

[5] = Pharmacokinetic studies in rats; assay type: in vivo; conditions: male, Sprague-Dawley, rat, plasma; for clearance: iv, 0.5 mg/kg; for bioavailability: po, 2 mg/kg
Procedure, shortened: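 Male Sprague-Dawley rats got a single IV bolus (0.5 mg kg−1, in 10% DMSO in 20% hydroxypropyl methyl β-cyclodextrin) or oral gavage (2 mg kg−1, in 40% polyethylene glycol in water). Plasma was taken pre-dose and up to 24 h and assayed by LC-MS/MS. CL and F came from non-compartmental analysis.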

HBV = conditions: cited from earlier work
[6] = HepG2.2.15, read-out: HBV DNA inhibition EC50

CYP2C9, sequence (P11712 whole entry): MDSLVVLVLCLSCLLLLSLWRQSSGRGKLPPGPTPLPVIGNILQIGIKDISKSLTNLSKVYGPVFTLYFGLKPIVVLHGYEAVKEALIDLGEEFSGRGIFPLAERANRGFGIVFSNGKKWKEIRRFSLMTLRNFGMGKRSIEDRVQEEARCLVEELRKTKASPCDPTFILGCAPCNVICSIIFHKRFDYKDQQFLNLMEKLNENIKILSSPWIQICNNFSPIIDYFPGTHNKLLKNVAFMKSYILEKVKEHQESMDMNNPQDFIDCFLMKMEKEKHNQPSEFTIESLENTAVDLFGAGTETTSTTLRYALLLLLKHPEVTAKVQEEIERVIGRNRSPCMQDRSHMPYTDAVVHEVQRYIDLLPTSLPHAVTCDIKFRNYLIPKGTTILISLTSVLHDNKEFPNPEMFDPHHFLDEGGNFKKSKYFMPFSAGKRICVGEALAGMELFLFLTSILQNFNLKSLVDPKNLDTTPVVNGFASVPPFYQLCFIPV
CYP2C19, sequence (P33261 whole entry): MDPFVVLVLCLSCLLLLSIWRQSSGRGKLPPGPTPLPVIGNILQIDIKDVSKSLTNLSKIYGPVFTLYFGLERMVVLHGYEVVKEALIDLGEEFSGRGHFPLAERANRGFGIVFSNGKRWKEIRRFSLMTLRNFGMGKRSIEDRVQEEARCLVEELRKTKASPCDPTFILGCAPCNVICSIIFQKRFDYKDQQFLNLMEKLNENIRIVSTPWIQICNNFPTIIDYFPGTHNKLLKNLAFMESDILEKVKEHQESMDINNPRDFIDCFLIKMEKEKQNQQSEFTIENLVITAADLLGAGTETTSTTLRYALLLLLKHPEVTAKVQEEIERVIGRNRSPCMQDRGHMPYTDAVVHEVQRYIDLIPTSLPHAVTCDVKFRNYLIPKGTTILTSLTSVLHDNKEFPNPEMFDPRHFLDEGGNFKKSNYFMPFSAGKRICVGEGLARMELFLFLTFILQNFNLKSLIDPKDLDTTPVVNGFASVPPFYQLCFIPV
CYP2D6, sequence (P10635 whole entry): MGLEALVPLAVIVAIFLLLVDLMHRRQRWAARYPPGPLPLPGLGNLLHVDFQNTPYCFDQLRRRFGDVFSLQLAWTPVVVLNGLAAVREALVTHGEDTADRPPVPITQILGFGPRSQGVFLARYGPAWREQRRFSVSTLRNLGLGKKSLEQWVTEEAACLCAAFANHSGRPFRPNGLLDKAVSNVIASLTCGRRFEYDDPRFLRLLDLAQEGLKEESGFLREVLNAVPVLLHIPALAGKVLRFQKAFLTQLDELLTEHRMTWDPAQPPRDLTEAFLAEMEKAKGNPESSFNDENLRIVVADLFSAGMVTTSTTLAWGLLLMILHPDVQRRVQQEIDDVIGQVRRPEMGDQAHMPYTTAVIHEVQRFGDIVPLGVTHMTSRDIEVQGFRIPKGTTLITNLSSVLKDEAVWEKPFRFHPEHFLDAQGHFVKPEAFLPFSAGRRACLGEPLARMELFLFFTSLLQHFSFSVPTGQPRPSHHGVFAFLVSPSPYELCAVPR

CLint ([2]; Table 3) [μL per min per mg protein] | inhibition at 10 min, 10 µM (CYP2B6) [%] | inhibition at 10 min, 10 µM (CYP2C9) [%] | EC50 [1, 6] [nM] | CLint ([2]; Table 4) [μL per min per mg protein] | Compound | activity at 1 µM [1] [%] | further results
14.4 | – | – | – | – | Cc1ccc(C(=O)N2CC[C@H](C(=O)Nc3cc(F)c(F)c(F)c3)C2)[nH]1 [CU01, (S)-1-(5-Methyl-1H-pyrrole-2-carbonyl)-N-(3,4,5-trifluorophenyl)pyrrolidine-3-carboxamide] | 59 | inhibition at 10 min, 10 µM [3]: < 20%
14.5 | 50 | – | – | – | O=C(Nc1cc(F)c(F)c(F)c1)[C@H]1CCN(C(=O)c2ccc(C3CC3)[nH]2)C1 [CU02, (S)-1-(5-cyclopropyl-1H-pyrrole-2-carbonyl)-N-(3,4,5-trifluorophenyl)pyrrolidine-3-carboxamide] | 48 | Site of oxidative metabolic reactions [4]: oxidative metabolic reactions primarily occurred on the R group; inhibition at 10 min, 10 µM (CYP2C19): 53%
9.2 | – | 62 | – | – | O=C(Nc1cc(F)c(F)c(F)c1)[C@H]1CCN(C(=O)c2cc3ccccc3[nH]2)C1 [CU03, (S)-1-(1H-Indole-2-carbonyl)-N-(3,4,5-trifluorophenyl)pyrrolidine-3-carboxamide] | 44 | EC50 ([1]; HepG2.2.15): 447 nM; inhibition at 10 min, 10 µM (CYP2D6): 51%; Site of oxidative metabolic reactions [4]: oxidative metabolic reactions primarily occurred on the R group; inhibition at 10 min, 10 µM (CYP2C19): 63%
2.9 | 65 | 87 | – | – | O=C(Nc1cc(F)c(F)c(F)c1)[C@H]1CCN(C(=O)c2ccc(-c3cccnc3)[nH]2)C1 [CU05, (S)-1-(5-(Pyridin-3-yl)-1H-pyrrole-2-carbonyl)-N-(3,4,5-trifluorophenyl)pyrrolidine-3-carboxamide] | 47 | –
4.6 | 81 | 67 | – | – | O=C(Nc1cc(F)c(F)c(F)c1)[C@H]1CCN(C(=O)c2ccc(-c3ccncc3)[nH]2)C1 [CU06, (S)-1-(5-(Pyridin-4-yl)-1H-pyrrole-2-carbonyl)-N-(3,4,5-trifluorophenyl)pyrrolidine-3-carboxamide] | 28 | inhibition at 10 min, 10 µM (CYP2D6): 89%
6.2 | – | – | – | – | O=C(Nc1cc(F)c(F)c(F)c1)[C@H]1CCN(C(=O)c2ccc(-c3ccccn3)[nH]2)C1 [CU07, (S)-1-(5-(Pyridin-2-yl)-1H-pyrrole-2-carbonyl)-N-(3,4,5-trifluorophenyl)pyrrolidine-3-carboxamide] | 77 | inhibition at 10 min, 10 µM [3]: < 20%
0.5 | 61 | 53 | – | – | O=C(Nc1cc(F)c(F)c(F)c1)[C@H]1CCN(C(=O)c2ccc(-c3cncnc3)[nH]2)C1 [CU08, (S)-1-(5-(Pyrimidin-5-yl)-1H-pyrrole-2-carbonyl)-N-(3,4,5-trifluorophenyl)pyrrolidine-3-carboxamide] | 43 | –
– | – | – | 18.2 ± 2 | 3.6 | Cc1ncnc(C)c1-c1ccc(C(=O)N2CC[C@H](C(=O)Nc3ccc(F)c(Cl)c3)C2)[nH]1 [CU12, (S)–N-(3-Chloro-4-fluorophenyl)-1-(5-(4,6-dimethylpyrimidin-5-yl)-1H-pyrrole-2-carbonyl)pyrrolidine-3-carboxamide] | – | –
– | – | – | 17.8 ± 3 | 2.1 | Cc1ncnc(C)c1-c1ccc(C(=O)N2CC[C@H](C(=O)Nc3cc(F)c(F)c(F)c3)[C@@H]2C)[nH]1 [CU13, (2S,3S)-1-(5-(4,6-Dimethylpyrimidin-5-yl)-1H-pyrrole-2-carbonyl)-2-methyl-N-(3,4,5-trifluorophenyl)pyrrolidine-3-carboxamide] | – | –
– | – | – | 13.2 ± 2 | 2.9 | Cc1ncnc(C)c1-c1ccc(C(=O)N2CC[C@H](C(=O)Nc3ccc(F)c(Cl)c3)[C@@H]2C)[nH]1 [CU14, (2S,3S)–N-(3-Chloro-4-fluorophenyl)-1-(5-(4,6-dimethylpyrimidin-5-yl)-1H-pyrrole-2-carbonyl)-2-methylpyrrolidine-3-carboxamide] | – | clearance [5]: 12.3 mL/min/kg; bioavailability [5]: 66%
– | – | – | 8.6 ± 2 | 4.9 | Cc1cc(NC(=O)[C@H]2CCN(C(=O)c3ccc(-c4c(C)ncnc4C)[nH]3)[C@H]2C)ccc1F [CU15, (2S,3S)-1-(5-(4,6-Dimethylpyrimidin-5-yl)-1H-pyrrole-2-carbonyl)-N-(4-fluoro-3-methylphenyl)-2-methylpyrrolidine-3-carboxamide] | – | EC50 ([1]; HepG2.2.15): < 10 nM; clearance [5]: 20 mL/min/kg; bioavailability [5]: 44%
– | – | – | 14.9 ± 3 | 11.7 | Cc1cc(NC(=O)[C@H]2CCN(C(=O)c3ccc(-c4c(C)n[nH]c4C)[nH]3)[C@H]2C)ccc1F [CU16, (2S,3S)-1-(5-(3,5-Dimethyl-1H-pyrazol-4-yl)-1H-pyrrole-2-carbonyl)-N-(4-fluoro-3-methylphenyl)-2-methylpyrrolidine-3-carboxamide] | – | –
– | – | – | – | – | C[C@H](NS(=O)(=O)c1cc(C(=O)Nc2ccc(F)c(C#N)c2)n(C)c1)C(F)(F)F [JNJ-6379] | – | pEC 50 (HBV): 7.22 (ref. [15])
